Structures are written as SMILES.

Usually IC50 stands for the concentration needed to halve the response being measured.

The assay is described as follows: Inhibition of beta-hematin formation assessed as Ferriprotoporphyrin IX biomineralisation after 24 hrs. Type of assay: functional. Summed up:
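Hemin (0.5 mg/ml in DMSO) was mixed with 0.5 M sodium acetate pH 4.4 and compound, then incubated for 24 h at 37 °C. The pellet was washed with DMSO to remove unreacted hemin and dissolved in 0.1 N NaOH, with A405 read. Percent inhibition was taken versus solvent control, and IC50 by curve fitting.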

For the compound `CCN(CC)CCCC(C)Nc1ccnc2cc(Cl)ccc12` (configuration not stated) [CHLOROQUINE], the IC50 amounted to 18 µM.
To `C=C[C@H]1CN2CC[C@H]1C[C@H]2[C@H](O)c1ccnc2ccc(OC)cc12` [QUININE] belongs 324 µM.

(Values after ChEMBL document CHEMBL2021854, “2-Aminopyrimidine based 4-aminoquinoline anti-plasmodial agents. Synthesis, biological activity, structure-activity relationship and mode of action studies” (Eur J Med Chem, 2012).)
